The record followed here is ChEMBL document CHEMBL1153954, “Promiscuous aggregate-based inhibitors promote enzyme unfolding” (J Med Chem, 2009).

Activity calls are given as the source filed them. No cut-off for these calls is given here.

In test [1] the target is AmpC (Escherichia coli) (UniProt Q83TT7). In words: Aggregation based inhibition of Escherichia coli AmpC assessed as increase in deuteration of AmpC peptide fragment spanning 42-56 amino acid sequence after 8 hrs by hydrogen-deuterium exchange mass spectrometry relative to control. Put shortly:
(§1)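 AmpC β-lactamase diluted from a 215 μM stock (50 mM KPi, pH 7.0) into deuterated 50 mM MOPS in D2O, pH 7.0. Final enzyme was 0.16 μM with 100 μM aggregator (0.5% DMSO) or 16 μM without. Aggregate samples were centrifuged 16000g for 5 min and the pellet kept. Triton X-100 was added to release enzyme. Samples were quenched with ice-cold 0.1% TFA pH 2.5, digested on immobilized pepsin 5 min on ice, then analysed by chilled fast-gradient LC-MS. Deuterium uptake is centroid mass shift versus the undeuterated control, not corrected for back exchange. Ratio is inhibited over uninhibited, from three replicates.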

For test [2] the target is unchanged. In words: Aggregation based inhibition of Escherichia coli AmpC assessed as solvent accessibility of AmpC peptide fragment spanning 42-56 amino acid sequence by measuring ratio of side chain surface area to random coil values per amino acid reside by hydrogen-deuterium exchange mass spectrometry relative to control. The arrangement: scale not given: the % may be the effect or the level left. A digest of the protocol:
(§2)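 Side-chain solvent accessibility per peptide was calculated from the structure with a 1.4 Å probe radius and default atomic radii and solvation parameters. Each value is the average over residues of the side-chain surface area relative to its random-coil value. Above 50% is exposed; below 20% is buried.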

Test [3] has the same target. In words: Aggregation based inhibition of Escherichia coli AmpC assessed as increase in deuteration of AmpC peptide fragment spanning 8-18 amino acid sequence after 8 hrs by hydrogen-deuterium exchange mass spectrometry relative to control. Put shortly:
as §1

Test [4] shares this target. Nature of the test: Aggregation based inhibition of Escherichia coli AmpC assessed as increase in deuteration of AmpC peptide fragment spanning 291-322 amino acid sequence after 10 mins by hydrogen-deuterium exchange mass spectrometry relative to control. Put shortly:
as §1

The target is the same in test [5]. Nature of the test: Aggregation based inhibition of Escherichia coli AmpC assessed as increase in deuteration of AmpC peptide fragment spanning 323-332 amino acid sequence after 8 hrs by hydrogen-deuterium exchange mass spectrometry relative to control. Put shortly: as §1
The target is the same in test [6]. In words: Aggregation based inhibition of Escherichia coli AmpC assessed as increase in deuteration of AmpC peptide fragment spanning 8-18 amino acid sequence after 1 hr by hydrogen-deuterium exchange mass spectrometry relative to control. A digest of the protocol:
as §1

Test [7] shares this target. In words: Aggregation based inhibition of Escherichia coli AmpC assessed as increase in deuteration of AmpC peptide fragment spanning 109-128 amino acid sequence after 8 hrs by hydrogen-deuterium exchange mass spectrometry relative to control. Put shortly: as §1
Test [8] shares this target. Nature of the test: Inhibition of Escherichia coli AmpC assessed as induction of protein unfolding measured by trypsin mediated degradation of compound-AmpC enzyme complex at 100 uM after 4 hrs by gel electrophoresis. Put shortly: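 AmpC (0.5 μM) was preincubated 5 min with or without 100 μM aggregator in 50 mM KPi, pH 7.0, 1% DMSO final. Trypsin (0.01 or 0.025 mg/mL) was then added, and digestion ran at room temperature for 0, 15, 30 min, 1 h or 4 h. Samples were boiled in DTT-containing loading buffer and the AmpC band was followed by SDS-PAGE.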

Test [9] has the same target. In words: Aggregation based inhibition of Escherichia coli AmpC assessed as increase in deuteration of AmpC peptide fragment spanning 291-322 amino acid sequence after 1 hr by hydrogen-deuterium exchange mass spectrometry relative to control. A digest of the protocol:
as §1

Test [10] has the same target. Nature of the test: Aggregation based inhibition of Escherichia coli AmpC assessed as increase in deuteration of AmpC peptide fragment spanning 271-289 amino acid sequence after 10 mins by hydrogen-deuterium exchange mass spectrometry relative to control. A digest of the protocol: as §1
Test [11] has the same target. Nature of the test: Aggregation based inhibition of Escherichia coli AmpC assessed as increase in deuteration of AmpC peptide fragment spanning 132-146 amino acid sequence after 10 mins by hydrogen-deuterium exchange mass spectrometry relative to control. Put shortly: as §1
For test [12] the target is unchanged. In words: Aggregation based inhibition of Escherichia coli AmpC assessed as increase in deuteration of AmpC peptide fragment spanning 105-128 amino acid sequence after 10 mins by hydrogen-deuterium exchange mass spectrometry relative to control. A digest of the protocol:
as §1

The target is the same in test [13]. In words: Aggregation based inhibition of Escherichia coli AmpC assessed as solvent accessibility of AmpC peptide fragment spanning 243-250 amino acid sequence by measuring ratio of side chain surface area to random coil values per amino acid reside by hydrogen-deuterium exchange mass spectrometry relative to control. Also noted: scale not given: the % may be the effect or the level left. Put shortly: as §2

Test [14] shares this target. In words: Aggregation based inhibition of Escherichia coli AmpC assessed as increase in deuteration of AmpC peptide fragment spanning 8-18 amino acid sequence after 10 mins by hydrogen-deuterium exchange mass spectrometry relative to control. Put shortly: as §1
The target is the same in test [15]. In words: Aggregation based inhibition of Escherichia coli AmpC assessed as solvent accessibility of AmpC peptide fragment spanning 291-322 amino acid sequence by measuring ratio of side chain surface area to random coil values per amino acid reside by hydrogen-deuterium exchange mass spectrometry relative to control. Also noted: scale not given: the % may be the effect or the level left. A digest of the protocol: as §2

The target is the same in test [16]. Nature of the test: Aggregation based inhibition of Escherichia coli AmpC assessed as solvent accessibility of AmpC peptide fragment spanning 336-350 amino acid sequence by measuring ratio of side chain surface area to random coil values per amino acid reside by hydrogen-deuterium exchange mass spectrometry relative to control. Also noted: scale not given: the % may be the effect or the level left. A digest of the protocol:
as §2

Test [17] shares this target. In words: Aggregation based inhibition of Escherichia coli AmpC assessed as solvent accessibility of AmpC peptide fragment spanning 8-18 amino acid sequence by measuring ratio of side chain surface area to random coil values per amino acid reside by hydrogen-deuterium exchange mass spectrometry relative to control. Also noted: scale not given: the % may be the effect or the level left. A digest of the protocol: as §2

For test [18] the target is unchanged. In words: Aggregation based inhibition of Escherichia coli AmpC assessed as increase in deuteration of AmpC peptide fragment spanning 271-289 amino acid sequence after 1 hr by hydrogen-deuterium exchange mass spectrometry relative to control. Put shortly: as §1
Test [19] shares this target. Nature of the test: Aggregation based inhibition of Escherichia coli AmpC assessed as solvent accessibility of AmpC peptide fragment spanning 323-332 amino acid sequence by measuring ratio of side chain surface area to random coil values per amino acid reside by hydrogen-deuterium exchange mass spectrometry relative to control. The arrangement: scale not given: the % may be the effect or the level left. A digest of the protocol:
as §2

Test [20] has the same target. In words: Aggregation based inhibition of Escherichia coli AmpC assessed as increase in deuteration of AmpC peptide fragment spanning 132-146 amino acid sequence after 8 hrs by hydrogen-deuterium exchange mass spectrometry relative to control. Put shortly: as §1

Sequence of AmpC (Escherichia coli) (Q83TT7 as listed by the source): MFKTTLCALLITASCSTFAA

In the case of `CC(=O)c1c(O)c(C)c(O)c(Cc2c(O)c3c(c(C(=O)/C=C/c4ccccc4)c2O)OC(C)(C)C=C3)c1O`, the fold change (FC) on AmpC (Escherichia coli) [1] came out at 1.8; at AmpC (Escherichia coli) [3] it was 2.5; on AmpC (Escherichia coli) [4], 1.6; at AmpC (Escherichia coli) [5] it was 2.7; at AmpC (Escherichia coli) [6], 2.3; at AmpC (Escherichia coli) [7], 1.6. In addition, the fold change (FC) on AmpC (Escherichia coli) [9] is 2.5; on AmpC (Escherichia coli) [10] it was 1.4; at AmpC (Escherichia coli) [11], 2.6; on AmpC (Escherichia coli) [12], 1.6; on AmpC (Escherichia coli) [14] it was 1.3; on AmpC (Escherichia coli) [18] it was 2.6. On AmpC (Escherichia coli) [20], the fold change (FC) was found to be 3.4. Besides, the Activity at AmpC (Escherichia coli) [2] was 44.7%; at AmpC (Escherichia coli) [13], 20.7%; at AmpC (Escherichia coli) [15], 22.3%; at AmpC (Escherichia coli) [16], 21.6%; at AmpC (Escherichia coli) [17], 35.7%; on AmpC (Escherichia coli) [19], 11.8%. Also, on AmpC (Escherichia coli) [8], the outcome was Active.
